# Reference: ChEMBL document CHEMBL1157848, “Derivatives of benzimidazole pharmacophore: synthesis, anticonvulsant, antidiabetic and DNA cleavage studies” (2010)
# Calls of active or inactive are those of the source. The calls are words filed in the database; no cut-off is given here.
# How the values were obtained:
# [1] = test system: Rattus norvegicus; test: Antidiabetic activity in Wistar albino rat assessed as reduction of blood glucose level administered qd for 9 days by glucose oxidation method (RVb = […] +/- […] mg/dl); assay type: functional
# [2] = test system: Rattus norvegicus; test: Antidiabetic activity in Wistar albino rat assessed as reduction of fasting blood glucose level administered qd for 9 days by oral glucose tolerance test (RVb = 83.33 +/- 1.54 mg/dl); assay type: functional
# [3] = test system: Rattus norvegicus; test: Antidiabetic activity in Wistar albino rat assessed as reduction of blood glucose level administered qd for 9 days measured after 30 mins last post dose by oral glucose tolerance test (RVb = 183.2 +/- 3.68 mg/dl); assay type: functional
# [4] = test system: Rattus norvegicus; test: Antidiabetic activity in Wistar albino rat assessed as reduction of blood glucose level administered qd for 9 days measured after 90 mins last post dose by oral glucose tolerance test (RVb = 135.7 +/- 2.9 mg/dl); assay type: functional
# [5] = test system: Nucleic Acid; test: Induction of Escherichia coli DNA cleavage at 25 mg after 2 hrs using ethidium bromide staining by agarose gel electrophoresis methos; assay type: nucleic-acid assay
# Procedure, shortened: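 Genomic DNA came from E. coli grown 24 h at 37 °C in nutrient broth. It was extracted by SDS/EDTA lysis, phenol then chloroform–isoamyl alcohol, and ethanol precipitation, and dissolved in TAE. Samples were incubated with the DNA 2 h at 37 °C, mixed 1:1 with bromophenol blue, and run on agarose in TAE at 50 V alongside a DNA marker. Gels were ethidium bromide stained 10–15 min and cleavage judged visually.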
# [6] = test system: Rattus norvegicus; test: Anticonvulsant activity in Wistar albino rat assessed as time spent on tonic flexion phase at 20 mg/kg by MES test (RVb = 3.12 +/- 0.31 sec); assay type: functional
# Procedure, shortened: (§1)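 Maximal electroshock (MES) convulsion model in rats. Duration in seconds of the flexion, extensor, clonus and stupor phases was recorded, along with recovery or death. The vehicle control was 1% w/w gum acacia and phenytoin was the reference. Data are mean ± SEM, with P < 0.05 taken as significant.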
# [7] = test system: Rattus norvegicus; test: Anticonvulsant activity in Wistar albino rat assessed as time spent on tonic extensor phase at 20 mg/kg by MES test (RVb = 11 +/- 0.57 sec); assay type: functional; procedure, shortened: as §1
# [8] = test system: Rattus norvegicus; test: Anticonvulsant activity in Wistar albino rat assessed as time spent on clonic convulsions phase at 20 mg/kg by MES test (RVb = 16.80 +/- 2.50 sec); assay type: functional; procedure, shortened: as §1
# [9] = test system: Rattus norvegicus; test: Anticonvulsant activity in Wistar albino rat assessed as time spent on stupor phase at 20 mg/kg by MES test (RVb = 218.33 +/- 5.80 sec); assay type: functional; procedure, shortened: as §1
# [10] = test system: Rattus norvegicus; test: Anticonvulsant activity in Wistar albino rat assessed as time spent on tonic flexion phase at 65 mg/kg by MES test (RVb = 3.12 +/- 0.31 sec); assay type: functional; procedure, shortened: as §1
# [11] = test system: Rattus norvegicus; test: Anticonvulsant activity in Wistar albino rat assessed as time spent on tonic extensor phase at 65 mg/kg by MES test (RVb = 11 +/- 0.57 sec); assay type: functional; procedure, shortened: as §1
# [12] = test system: Rattus norvegicus; test: Anticonvulsant activity in Wistar albino rat assessed as time spent on clonic convulsions phase at 65 mg/kg by MES test (RVb = 16.80 +/- 2.50 sec); assay type: functional; procedure, shortened: as §1
# [13] = test system: Rattus norvegicus; test: Anticonvulsant activity in Wistar albino rat assessed as time spent on stupor phase at 65 mg/kg by MES test (RVb = 218.33 +/- 5.80 sec); assay type: functional; procedure, shortened: as §1
# [14] = test system: Rattus norvegicus; test: Anticonvulsant activity in Wistar albino rat assessed as time spent on tonic flexion phase at 75 mg/kg by MES test (RVb = 3.12 +/- 0.31 sec); assay type: functional; procedure, shortened: as §1
# [15] = test system: Rattus norvegicus; test: Anticonvulsant activity in Wistar albino rat assessed as time spent on tonic extensor phase at 75 mg/kg by MES test (RVb = 11 +/- 0.57 sec); assay type: functional; procedure, shortened: as §1
# [16] = test system: Rattus norvegicus; test: Anticonvulsant activity in Wistar albino rat assessed as time spent on clonic convulsions phase at 75 mg/kg by MES test (RVb = 16.80 +/-2.50 sec); assay type: functional; procedure, shortened: as §1
# [17] = test system: Rattus norvegicus; test: Anticonvulsant activity in Wistar albino rat assessed as time spent on stupor phase at 75 mg/kg by MES test (RVb = 218.33 +/- 5.80 sec); assay type: functional; procedure, shortened: as §1
# [18] = test system: Rattus norvegicus; test: Anticonvulsant activity in Wistar albino rat assessed as time spent on tonic flexion phase at 70 mg/kg by MES test (RVb = 3.12 +/- 0.31 sec); assay type: functional; procedure, shortened: as §1
# [19] = test system: Rattus norvegicus; test: Anticonvulsant activity in Wistar albino rat assessed as time spent on tonic extensor phase at 70 mg/kg by MES test (RVb = 11 +/- 0.57 sec); assay type: functional; procedure, shortened: as §1
# [20] = test system: Rattus norvegicus; test: Anticonvulsant activity in Wistar albino rat assessed as time spent on clonic convulsions phase at 70 mg/kg by MES test (RVb = 16.80 +/- 2.50 sec); assay type: functional; procedure, shortened: as §1
# [21] = test system: Rattus norvegicus; test: Anticonvulsant activity in Wistar albino rat assessed as time spent on stupor phase at 70 mg/kg by MES test (RVb = 218.33 +/- 5.80 sec); assay type: functional; procedure, shortened: as §1
# [22] = test system: Rattus norvegicus; test: Anticonvulsant activity in Wistar albino rat assessed as time spent on tonic flexion phase at 60 mg/kg by MES test (RVb = 3.12 +/- 0.31 sec); assay type: functional; procedure, shortened: as §1
# [23] = test system: Rattus norvegicus; test: Anticonvulsant activity in Wistar albino rat assessed as time spent on tonic extensor phase at 60 mg/kg by MES test (RVb = 11 +/- 0.57 sec); assay type: functional; procedure, shortened: as §1
# [24] = test system: Rattus norvegicus; test: Anticonvulsant activity in Wistar albino rat assessed as time spent on clonic convulsions phase at 60 mg/kg by MES test (RVb = 16.80 +/- 2.50 sec); assay type: functional; procedure, shortened: as §1
# [25] = test system: Rattus norvegicus; test: Anticonvulsant activity in Wistar albino rat assessed as time spent on stupor phase at 60 mg/kg by MES test (RVb = 218.33 +/- 5.80 sec); assay type: functional; procedure, shortened: as §1
# [26] = test system: Rattus norvegicus; test: Anticonvulsant activity in Wistar albino rat assessed as time spent on tonic flexion phase at 80 mg/kg by MES test (RVb = 3.12 +/- 0.31 sec); assay type: functional; procedure, shortened: as §1
# [27] = test system: Rattus norvegicus; test: Anticonvulsant activity in Wistar albino rat assessed as time spent on tonic extensor phase at 80 mg/kg by MES test (RVb = 11 +/- 0.57 sec); assay type: functional; procedure, shortened: as §1
# [28] = test system: Rattus norvegicus; test: Anticonvulsant activity in Wistar albino rat assessed as time spent on clonic convulsions phase at 80 mg/kg by MES test (RVb = 16.80 +/- 2.50 sec); assay type: functional; procedure, shortened: as §1
# [29] = test system: Rattus norvegicus; test: Anticonvulsant activity in Wistar albino rat assessed as time spent on stupor phase at 80 mg/kg by MES test (RVb = 218.33 +/- 5.80 sec); assay type: functional; procedure, shortened: as §1
# [30] = test system: Rattus norvegicus; test: Anticonvulsant activity in Wistar albino rat assessed as time spent on tonic flexion phase at 82 mg/kg by MES test (RVb = 3.12 +/- 0.31 sec); assay type: functional; procedure, shortened: as §1
# [31] = test system: Rattus norvegicus; test: Anticonvulsant activity in Wistar albino rat assessed as time spent on tonic extensor phase at 82 mg/kg by MES test; assay type: functional; procedure, shortened: as §1
# [32] = test system: Rattus norvegicus; test: Anticonvulsant activity in Wistar albino rat assessed as time spent on clonic convulsions phase at 82 mg/kg by MES test (RVb = 16.80 +/- 2.50 sec); assay type: functional; procedure, shortened: as §1
# [33] = test system: Rattus norvegicus; test: Anticonvulsant activity in Wistar albino rat assessed as time spent on stupor phase at 82 mg/kg by MES test (RVb = 218.33 +/- 5.80 sec); assay type: functional; procedure, shortened: as §1
# [34] = test system: Rattus norvegicus; test: Anticonvulsant activity in Wistar albino rat assessed as time spent on tonic flexion phase at 85 mg/kg by MES test (RVb = 3.12 +/- 0.31 sec); assay type: functional; procedure, shortened: as §1
# [35] = test system: Rattus norvegicus; test: Anticonvulsant activity in Wistar albino rat assessed as time spent on tonic extensor phase at 85 mg/kg by MES test (RVb = 11 +/- 0.57 sec); assay type: functional; procedure, shortened: as §1
# [36] = test system: Rattus norvegicus; test: Anticonvulsant activity in Wistar albino rat assessed as time spent on clonic convulsions phase at 85 mg/kg by MES test (RVb = 16.80 +/- 2.50 sec); assay type: functional; procedure, shortened: as §1
# [37] = test system: Rattus norvegicus; test: Anticonvulsant activity in Wistar albino rat assessed as time spent on stupor phase at 85 mg/kg by MES test (RVb = 218.33 +/- 5.80 sec); assay type: functional; procedure, shortened: as §1
structure (smiles),measurement,setting,value
c1ccc(-c2nnc(CSc3nc4ccccc4[nH]3)o2)cc1,Activity,[1],337.2 mg/dL
same,Activity,[2],76.33 mg/dL
same,Activity,[3],180.2 mg/dL
same,Activity,[4],107.7 mg/dL
same,Activity,[5],inactive
O=C1NC(=O)C(c2ccccc2)(c2ccccc2)N1 [PHENYTOIN],Time,[6],2.87 s
same,Time,[7],0 s
same,Time,[8],4.9 s
same,Time,[9],158.6 s
O=C(CSc1nc2ccccc2[nH]1)NN1C(=O)CSC1c1ccco1 (centres undefined),Time,[10],4.2 s
same,Time,[11],5.3 s
same,Time,[12],1 s
same,Time,[13],208.6 s
O=C(CSc1nc2ccccc2[nH]1)NN1C(=O)CSC1c1ccc(Cl)cc1 (centres undefined),Time,[14],4.56 s
same,Time,[15],12.1 s
same,Time,[16],1.36 s
same,Time,[17],215.5 s
O=C(CSc1nc2ccccc2[nH]1)NN1C(=O)CSC1c1ccc(O)cc1 (centres undefined),Time,[18],3.96 s
same,Time,[19],3.73 s
same,Time,[20],1.02 s
same,Time,[21],202.1 s
same,Activity,[5],Active
Oc1ccc(-c2nnc(CSc3nc4ccccc4[nH]3)o2)cc1,Activity,[1],166.2 mg/dL
same,Activity,[2],80.83 mg/dL
same,Activity,[3],167.5 mg/dL
same,Activity,[4],125 mg/dL
same,Activity,[5],inactive
O=C(CSc1nc2ccccc2[nH]1)NN1C(=O)CSC1c1c(O)ccc2ccccc12 (centres undefined),Time,[22],3.08 s
same,Time,[23],3.98 s
same,Time,[24],1.8 s
same,Time,[25],172.5 s
Nc1ccc(C2SCC(=O)N2NC(=O)CSc2nc3ccccc3[nH]2)cc1 (centres undefined),Time,[22],3.15 s
same,Time,[23],5.66 s
same,Time,[24],15.4 s
same,Time,[25],210.5 s
O=[N+]([O-])c1ccc(-c2nnc(CSc3nc4ccccc4[nH]3)o2)c(Cl)c1,Activity,[1],187.7 mg/dL
same,Activity,[2],77.17 mg/dL
same,Activity,[3],155.3 mg/dL
same,Activity,[4],121.7 mg/dL
O=C(CSc1nc2ccccc2[nH]1)NN1C(=O)CSC1c1ccccc1 (centres undefined),Time,[26],3.2 s
same,Time,[27],9.2 s
same,Time,[28],1.2 s
same,Time,[29],192.5 s
Clc1ccc(-c2nnc(CSc3nc4ccccc4[nH]3)o2)cc1,Activity,[1],386.7 mg/dL
same,Activity,[2],74.83 mg/dL
same,Activity,[3],173.2 mg/dL
same,Activity,[4],120 mg/dL
COc1cccc(C2SCC(=O)N2NC(=O)CSc2nc3ccccc3[nH]2)c1O (centres undefined),Time,[30],3.3 s
same,Time,[31],4.21 s
same,Time,[32],16.2 s
same,Time,[33],213.8 s
COc1ccc(Cl)cc1C(=O)NCCc1ccc(S(=O)(=O)NC(=O)NC2CCCCC2)cc1 [GLYBURIDE],Activity,[1],139.2 mg/dL
same,Activity,[3],176.8 mg/dL
same,Activity,[4],105.7 mg/dL
Nc1ccc(-c2nnc(CSc3nc4ccccc4[nH]3)o2)cc1,Activity,[1],335.5 mg/dL
same,Activity,[2],80.85 mg/dL
same,Activity,[3],155.5 mg/dL
same,Activity,[4],106.5 mg/dL
O=[N+]([O-])c1ccc(-c2nnc(CSc3nc4ccccc4[nH]3)o2)cc1,Activity,[1],158.7 mg/dL
same,Activity,[2],78.33 mg/dL
same,Activity,[3],154.5 mg/dL
same,Activity,[4],110 mg/dL
O=C(CSc1nc2ccccc2[nH]1)NN1C(=O)CSC1c1ccccc1O (centres undefined),Time,[34],3.14 s
same,Time,[35],4.33 s
same,Time,[36],15.62 s
same,Time,[37],209.3 s
same,Activity,[5],Active
Cc1ccc(C2SCC(=O)N2NC(=O)CSc2nc3ccccc3[nH]2)cc1 (centres undefined),Time,[18],3.12 s
same,Time,[19],11 s
same,Time,[20],14.62 s
same,Time,[21],207.3 s
COc1ccc(C2SCC(=O)N2NC(=O)CSc2nc3ccccc3[nH]2)cc1 (centres undefined),Time,[14],3.02 s
same,Time,[15],9.5 s
same,Time,[16],12.62 s
same,Time,[17],208 s
Oc1cc(-c2nnc(CSc3nc4ccccc4[nH]3)o2)cc(O)c1O,Activity,[1],386.4 mg/dL
same,Activity,[2],73.33 mg/dL
same,Activity,[3],174.2 mg/dL
same,Activity,[4],110 mg/dL
c1cncc(-c2nnc(CSc3nc4ccccc4[nH]3)o2)c1,Activity,[1],343.3 mg/dL
same,Activity,[2],81.34 mg/dL
same,Activity,[3],181.8 mg/dL
same,Activity,[4],122.8 mg/dL
O=C1NC(=O)C(=O)C(=O)N1 [ALLOXAN],Activity,[1],339.8 mg/dL
